The source made the active and inactive calls. The calls are words filed in the database; no cut-off is given here.
Assays:
Rattus norvegicus [1] = organism: Rattus norvegicus; test: Cardiovascular activity in isolated rat heart, concentration producing 25% increase in LV + dP/dtmax.; assay type: functional
How it was run: (§1)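 Isolated Langendorff-perfused rat heart. Coronary flow (CF), LV +dP/dtmax and heart rate recorded during exposure to test agent. Value is the concentration giving a 25% rise in CF or in LV +dP/dtmax, mean ± SE. At least two hearts per compound.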

Rattus norvegicus [2] = organism: Rattus norvegicus; test: Cardiovascular activity in isolated rat heart, concentration producing 25% increase in CF (cardiac flow).; assay type: functional; how it was run: as §1
[3] = target: Voltage-gated L-type calcium channel (Rattus norvegicus, UniProt P22002+Q02485+P27732); test: Affinity to bind dihydropyridine receptor (DHP receptor) by inhibiting the radioligand [3H]nitrendipine; assay type: protein assay
How it was run: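 [3H]nitrendipine displacement, rat brain cortical membranes. Each compound first screened at 1000 nM; if inhibition exceeded 40%, a four- to seven-point curve with unlabeled compound was run. IC50 generally mean of two experiments, each in triplicate. ">1000 nM" means under 40% inhibition of control binding at 1000 nM.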

Rattus norvegicus [4] = organism: Rattus norvegicus; test: Compound was tested for the cardiovascular activity in isolated rat heart. Value represents the concentration producing 25% increase in CF (cardiac flow); NA indicates not active; assay type: functional; how it was run: as §1
Oryctolagus cuniculus [5] = organism: Oryctolagus cuniculus; test: Vasorelaxant effect at a concentration of 10e-4 M on rabbit aortic rings previously contracted with 1.0 uM Norepinephrine.; assay type: functional, Aorta; parameters: unit not given here
How it was run: (§2)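 Rabbit aortic rings precontracted with 50 mM KCl or 1.0 μM norepinephrine, then exposed to increasing concentrations of test agent. Relaxation recorded at each concentration.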

Oryctolagus cuniculus [6] = organism: Oryctolagus cuniculus; test: Vasorelaxant effect at a concentration of 10e-6 M on rabbit aortic rings previously contracted with 1.0 uM Norepinephrine.; assay type: functional, Aorta; parameters: unit not given here; how it was run: as §2
Oryctolagus cuniculus [7] = organism: Oryctolagus cuniculus; test: Vasorelaxant effect at a concentration of 10e-7 M on rabbit aortic rings previously contracted with 50 mM KCl.; assay type: functional, Aorta; parameters: unit not given here; how it was run: as §2
Oryctolagus cuniculus [8] = organism: Oryctolagus cuniculus; test: Vasorelaxant effect at a concentration of 10e-5 M on rabbit aortic rings previously contracted with 50 mM KCl.; assay type: functional, Aorta; parameters: unit not given here; how it was run: as §2
Oryctolagus cuniculus [9] = organism: Oryctolagus cuniculus; test: Vasorelaxant effect at a concentration of 10e-4 M on rabbit aortic rings previously contracted with 50 mM KCl.; assay type: functional, Aorta; parameters: unit not given here; how it was run: as §2
Oryctolagus cuniculus [10] = organism: Oryctolagus cuniculus; test: Vasorelaxant effect at a concentration of 10e-7 M on rabbit aortic rings previously contracted with 1.0 uM Norepinephrine.; assay type: functional, Aorta; parameters: unit not given here; how it was run: as §2
Oryctolagus cuniculus [11] = organism: Oryctolagus cuniculus; test: Vasorelaxant effect at a concentration of 10e-5 M on rabbit aortic rings previously contracted with 1.0 uM Norepinephrine.; assay type: functional, Aorta; parameters: unit not given here; how it was run: as §2
Oryctolagus cuniculus [12] = organism: Oryctolagus cuniculus; test: Vasorelaxant effect at a concentration of 10e-6 M on rabbit aortic rings previously contracted with 50 mM KCl.; assay type: functional, Aorta; parameters: unit not given here; how it was run: as §2
Rattus norvegicus [13] = organism: Rattus norvegicus; test: Compound was tested for the cardiovascular activity in isolated rat heart. Value represents the concentration producing 25% increase in LV + dP/dtmax; NA indicates not active; assay type: functional; how it was run: as §1
Oryctolagus cuniculus [14] = organism: Oryctolagus cuniculus; test: Vasorelaxant effect at a concentration of 10e-9 M on rabbit aortic rings previously contracted with 50 mM KCl.; assay type: functional; settings: Aorta; how it was run: as §2
Oryctolagus cuniculus [15] = organism: Oryctolagus cuniculus; test: Vasorelaxant effect at a concentration of 10e-8 M on rabbit aortic rings previously contracted with 1.0 uM Norepinephrine.; assay type: functional; settings: Aorta; how it was run: as §2
Oryctolagus cuniculus [16] = organism: Oryctolagus cuniculus; test: Vasorelaxant effect at a concentration of 10e-9 M on rabbit aortic rings previously contracted with 1.0 uM Norepinephrine.; assay type: functional; settings: Aorta; how it was run: as §2
Oryctolagus cuniculus [17] = organism: Oryctolagus cuniculus; test: Vasorelaxant effect at a concentration of 10e-8 M on rabbit aortic rings previously contracted with 50 mM KCl.; assay type: functional; settings: Aorta; how it was run: as §2

Compound	EC25 (Rattus norvegicus [1])	EC25 (Rattus norvegicus [2]) [nM]	IC50 [3] [nM]	further results
CCO/C(O)=C1\C(C[S+]([O-])c2ccccc2F)=NC(C)=C(C#N)C1c1ccccc1C(F)(F)F (configuration not stated)	930 nM	360	> 1000	–
CCO/C(O)=C1\C(CSc2ccc(NC(C)=O)cc2)=NC(C)=C(C#N)C1c1ccccc1C(F)(F)F (configuration not stated)	inactive	260	205	–
CCO/C(O)=C1\C(C[S+]([O-])c2ccccc2C)=NC(C)=C(C#N)C1c1ccccc1C(F)(F)F (configuration not stated)	130 nM	800	> 1000	–
CC1=C(C#N)C(c2ccccc2C(F)(F)F)/C(=C(\O)OCCN(C)Cc2ccccc2)C(C[S+]([O-])c2ccccc2)=N1 (configuration not stated)	120 nM	420	> 1000	–
CCOC(=O)C1=C(C[S+]([O-])c2ccccc2)NC(C)=C(C#N)C1c1cccc([N+](=O)[O-])c1 (stereo in doubt; 32b) [listing 1 of 2 here]	3000 nM	–	> 1000	–
CCO/C(O)=C1\C(C[S+]([O-])c2ccccc2)=NC(C)=C(C#N)C1c1ccccc1Cl (configuration not stated)	910 nM	540	> 1000	–
CCOC(=O)C1=C(C[S+]([O-])c2ccccc2)NC(C)=C(C#N)C1c1ccccc1C(F)(F)F (stereo in doubt; 29a)	–	–	–	EC25 (Rattus norvegicus [4]): inactive
CCO/C(O)=C1\C(CS(=O)(=O)c2ccccc2C)=NC(C)=C(C#N)C1c1ccccc1C(F)(F)F (configuration not stated)	320 nM	470	> 1000	–
C=CCO/C(O)=C1\C(CS(=O)(=O)c2ccccc2)=NC(C)=C(C#N)C1c1ccccc1C(F)(F)F (configuration not stated)	300 nM	<100	580	–
CCO/C(O)=C1\C(CS(=O)(=O)c2ccc(N)cc2)=NC(C)=C(C#N)C1c1ccccc1C(F)(F)F (configuration not stated)	840 nM	940	1000	Vasorelaxant effect (Oryctolagus cuniculus [5]): 5; Vasorelaxant effect (Oryctolagus cuniculus [6]): 2; Vasorelaxant effect (Oryctolagus cuniculus [7]): 2; Vasorelaxant effect (Oryctolagus cuniculus [8]): 38; Vasorelaxant effect (Oryctolagus cuniculus [9]): 69; Vasorelaxant effect (Oryctolagus cuniculus [10]): 2; Vasorelaxant effect (Oryctolagus cuniculus [11]): 2; Vasorelaxant effect (Oryctolagus cuniculus [12]): 5
CC1=C(C#N)C(c2ccccc2C(F)(F)F)/C(=C(\O)OC(C)C)C(C[S+]([O-])c2ccccc2)=N1 (configuration not stated)	–	240	500	EC25 (Rattus norvegicus [13]): inactive
CCO/C(O)=C1\C(CS(=O)(=O)c2ccccc2)=NC(C)=C(C#N)C1c1ccccc1 (configuration not stated)	960 nM	–	480	Vasorelaxant effect (Oryctolagus cuniculus [5]): 6; Vasorelaxant effect (Oryctolagus cuniculus [6]): 1; Vasorelaxant effect (Oryctolagus cuniculus [7]): 4; Vasorelaxant effect (Oryctolagus cuniculus [8]): 26; Vasorelaxant effect (Oryctolagus cuniculus [9]): 54; EC25 (Rattus norvegicus [4]): inactive; Vasorelaxant effect (Oryctolagus cuniculus [10]): 0; Vasorelaxant effect (Oryctolagus cuniculus [11]): 0; Vasorelaxant effect (Oryctolagus cuniculus [12]): 1
NITROPRUSSIDE	–	–	–	Vasorelaxant effect (Oryctolagus cuniculus [14]): -5.9; Vasorelaxant effect (Oryctolagus cuniculus [5]; Aorta): 55.8; Vasorelaxant effect (Oryctolagus cuniculus [6]; Aorta): 22.8; Vasorelaxant effect (Oryctolagus cuniculus [7]; Aorta): 5.6; Vasorelaxant effect (Oryctolagus cuniculus [15]): 0.7; Vasorelaxant effect (Oryctolagus cuniculus [16]): -0.003; Vasorelaxant effect (Oryctolagus cuniculus [8]; Aorta): 40.4; Vasorelaxant effect (Oryctolagus cuniculus [9]; Aorta): 52.1; Vasorelaxant effect (Oryctolagus cuniculus [10]; Aorta): 7; Vasorelaxant effect (Oryctolagus cuniculus [11]; Aorta): 39.8; Vasorelaxant effect (Oryctolagus cuniculus [17]): -4.8; Vasorelaxant effect (Oryctolagus cuniculus [12]; Aorta): 22
CO/C(O)=C1\C(C[S+]([O-])c2ccccc2)=NC(C)=C(C#N)C1c1ccccc1C(F)(F)F (configuration not stated)	260 nM	1480	> 1000	–
CCO/C(O)=C1\C(CS(=O)(=O)c2ccccc2)=NC(C)=C(C#N)C1C1CCCCC1 (configuration not stated)	1090 nM	520	> 1000	–
CCO/C(O)=C1\C(CS(=O)(=O)c2ccc(OC)cc2)=NC(C)=C(C#N)C1c1ccccc1C(F)(F)F (configuration not stated)	inactive	300	109	–
CCOC(=O)C1=C(C[S+]([O-])c2ccccc2)NC(C)=C(C#N)C1c1cccc([N+](=O)[O-])c1 (stereo in doubt; 32b) [listing 2 of 2 here]	–	–	–	EC25 (Rattus norvegicus [4]): inactive
CC1=C(C#N)C(c2ccccc2C(F)(F)F)/C(=C(\O)OC(C)C)C(CSc2ccccc2)=N1 (configuration not stated)	–	–	250	Vasorelaxant effect (Oryctolagus cuniculus [5]): 9; Vasorelaxant effect (Oryctolagus cuniculus [6]): -2; Vasorelaxant effect (Oryctolagus cuniculus [7]): 0; Vasorelaxant effect (Oryctolagus cuniculus [8]): 30; Vasorelaxant effect (Oryctolagus cuniculus [9]): 74; Vasorelaxant effect (Oryctolagus cuniculus [10]): -1; Vasorelaxant effect (Oryctolagus cuniculus [11]): 8; Vasorelaxant effect (Oryctolagus cuniculus [12]): 2
CCOC(=O)C1=C(C[S+]([O-])c2ccccc2)NC(C)=C(C#N)C1c1cccc([N+](=O)[O-])c1 (stereo in doubt; 32a)	2500 nM	–	> 1000	–
